Assays:
[1] = Lipophilicity, logP of compound in n-Octanol/water; assay type: physicochemical
[2] = Drug uptake in human A549 cells at 10 uM incubated for 1 hr by FACS analysis; assay type: ADME, cell-based; details: a549, 1 h
Procedure, shortened: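 A549 cells (1.5 × 10^5/well) were washed and given 10 µM compound in medium with 1% DMSO for 0, 0.5, 1 or 2 h at 37 °C. They were irradiated in PBS with visible light (400–700 nm, 11 mW) for 10 min, then trypsinized and resuspended in HBSS. Blue coumarin fluorescence was read by flow cytometry on about 10000 cells.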

A549 [3] = test: Photo-induced drug release in human A549 cells assessed as increase in blue fluorescence at 10 uM incubated for 1 hr prior to PBS washout followed by visible light irradiation for 2 mins and further incubated for 10 mins by fluorescence imaging analysis; assay type: ADME, cell-based; details: a549, 1 h
Procedure, shortened: (§1)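 A549 cells (2 × 10^5/well, seeded a day before) received 10 µM compound for 1 h at 37 °C in the dark and were washed with cold PBS. They were irradiated with 400–700 nm light (11 mW) for 0, 2, 5, 10, 15, 20 or 30 min, then held 10 min. Blue-channel fluorescence was imaged and given as the mean of 30 cells, fitted to an exponential.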

A549 [4] = test: Photo-induced drug release in human A549 cells assessed as increase in blue fluorescence at 10 uM incubated for 1 hr prior to PBS washout followed by visible light irradiation and further incubated for 10 mins by fluorescence imaging analysis; assay type: ADME, cell-based; details: a549, 1 h, TDE = time-dependent effect; procedure, shortened: as §1
[5] = Drug localization in human A549 cells mitochondria at 10 uM incubated for 1 hr prior to PBS washout followed by visible light irradiation for 10 mins by inverted fluorescence microscopy analysis; assay type: ADME; details: a549, 1 h
Procedure, shortened: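 A549 cells were loaded with 10 µM compound in complete DMEM for 1 h at 37 °C, washed, and irradiated in PBS with 400–700 nm light (11 mW) for 10 min. Mito Red (100 nM, 15 min) was added before a PBS wash. Coumarin signal was imaged at ex/em 350/460 nm and Mito Red at 550/580 nm. Overlap was taken from a scatter plot as Pearson's correlation coefficient.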

A549 [6] = test: Induction of mitochondrial membrane depolarization in human A549 cells after 30 mins by JC-1 dye staining based FACS analysis (reference value: 5.3 +/- 1.1 %); assay type: functional; details: 0.5 h
A549 [7] = test: Induction of mitochondrial membrane depolarization in human A549 cells after 1 hr by JC-1 dye staining based FACS analysis (reference value: 5.3 +/- 1.1 %); assay type: functional
A549 [8] = test: Photocytotoxicity in human A549 cells assessed as reduction in cell viability preincubated for 1 hr followed by visible light irradiation for 30 mins and measured after 72 hrs by MTT assay; assay type: functional, cell-based; details: for IC50: A549, light or radiation study
Procedure, shortened: (§2)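 A549 or MCF7 cells (9000/well, grown 24 h) were given compound in medium with ≤1% DMSO for 1 h at 37 °C in the dark, washed twice and placed in PBS. They were irradiated with 400–700 nm light (11 mW) for 10, 20 or 30 min, then incubated 72 h in the dark. Viability was read by MTT (2 h, 37 °C), with formazan in DMSO at 570 nm. Unirradiated wells served as dark control.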

A549 [9] = test: (§3) Dark toxicity in human A549 cells assessed as reduction in cell viability incubated for 72 hrs by MTT assay; assay type: cell-based; details: a549, 72 h, time 72 hrs
Procedure, shortened: (§4)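 Cells seeded at 9000/well in DMEM with 10% FBS, grown 24 h at 37 °C in 5% CO2. Compound in medium with ≤1% DMSO for 1 h at 37 °C in the dark, washed twice with PBS, kept unirradiated, then incubated 72 h in the dark. MTT (5 mg mL-1 stock) added for 2 h at 37 °C, formazan dissolved in DMSO, absorbance read at 570 nm.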

A549 [10] = test: Dark toxicity in human A549 cells assessed as reduction in cell viability upto 20 uM incubated for 72 hrs by MTT assay; assay type: cell-based; details: a549, 72 h; procedure, shortened: as §4
A549 [11] = test: Photocytotoxicity in human A549 cells assessed as reduction in cell viability at 5 uM preincubated for 1 hr followed by visible light irradiation upto 30 mins and measured after 72 hrs by MTT assay; assay type: functional, cell-based; details: time 73.5 hrs, TDE = time-dependent effect; procedure, shortened: as §2
MCF7 = test: Photocytotoxicity in human MCF7 cells assessed as reduction in cell viability preincubated for 1 hr followed by visible light irradiation for 30 mins and measured after 72 hrs by MTT assay; assay type: functional, cell-based; details: MCF7, light or radiation study; procedure, shortened: as §2
A549 [12] = test: Photocytotoxicity in human A549 cells assessed as reduction in cell viability at 10 uM preincubated for 1 hr followed by two-photon NIR light irradiation for 5 mins and measured after 72 hrs by MTT assay; assay type: functional; details: time 4385 min, 73.08 h
Procedure, shortened: (§5)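 A549 cells (9000/well) were treated with compound for 1 h at 37 °C in the dark, then moved to PBS. They were irradiated with a two-photon femtosecond laser (800 nm, 50 mW) for 0, 5, 10, 15 or 20 min, then incubated 72 h in the dark in medium. Viability was read by MTT over 2 h, with formazan in DMSO at 570 nm. Unirradiated wells served as dark control.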

A549 [13] = test: Photocytotoxicity in human A549 cells assessed as reduction in cell viability at 10 uM preincubated for 1 hr followed by two-photon NIR light irradiation for 10 mins and measured after 72 hrs by MTT assay; assay type: functional; details: time 4390 min, 73.17 h; procedure, shortened: as §5
A549 [14] = test: Photocytotoxicity in human A549 cells assessed as reduction in cell viability at 10 uM preincubated for 1 hr followed by two-photon NIR light irradiation for 20 mins and measured after 72 hrs by MTT assay; assay type: functional; details: time 4400 min, 73.33 h; procedure, shortened: as §5
[15] = Drug release in 1: 9 DMSO/PBS at pH 7 at 50 uM under visible light irradiation upto 20 mins by emission spectroscopy; assay type: ADME; details: buffer, pH 7, 20 min
Procedure, shortened: (§6)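 Drug release was measured across pH 4–9. Solutions of 50 µM in 1:9 DMSO/buffer were irradiated with 400–700 nm light (11 mW) at 2 cm and 25 °C, in 2-min steps over 0–20 min. Release was taken from coumarin reporter emission (ex 385 nm, em 475 nm). A dark control received no light.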

[16] = Drug release in 1: 9 DMSO/PBS at pH 9 at 50 uM under visible light irradiation upto 20 mins by emission spectroscopy; assay type: ADME; details: buffer, pH 9, 20 min; procedure, shortened: as §6
[17] = Drug release in 1: 9 DMSO/PBS at pH 4 at 50 uM under visible light irradiation upto 20 mins by emission spectroscopy; assay type: ADME; details: buffer, pH 4, 20 min; procedure, shortened: as §6
A549 [18] = test: Photocytotoxicity in human A549 cells assessed as reduction in cell viability preincubated for 1 hr followed by two-photon NIR light irradiation for 10 mins and measured after 72 hrs by MTT assay; details: A549, light or radiation study
[19] = as §3; assay type: cell-based; details: A549 cells; procedure, shortened: as §4
[20] = Dark toxicity in human MCF7 cells assessed as reduction in cell viability incubated for 72 hrs by MTT assay; assay type: cell-based; procedure, shortened: as §4

For `CCN(CC)c1ccc(/C=C/C(=O)OC[C@H]2O[C@@H](n3ccc(N)nc3=O)C(F)(F)[C@@H]2O)c(O)c1`, the logP [1] was 2.1, the Drug uptake [2] was “Active” and the Drug metabolism (A549 [3]) was “Metabolite_Detected”. For the same compound, the Drug metabolism (A549 [4]) was “Tde”, the Drug uptake [5] was “Active” and the Activity (A549 [6]) was 13.9%. The Activity (A549 [7]) was 82.3%, the IC50 (A549 [8]) was 5050 nM and the Activity (A549 [8]; time 73.5 hrs) was “Dose-Dependent Effect”. For the same compound, the Activity (A549 [9]) was “Non-Toxic”, the Activity (A549 [10]) was “Non-Toxic” and the Activity (A549 [11]) was “Tde”. The IC50 (MCF7) was 5450 nM, the Activity (A549 [12]) was 35% and the Activity (A549 [13]) was 47%. The Activity (A549 [14]) was 57%, the Drug metabolism [15] was “Active” and the Drug metabolism [16] was “Active”. For the same compound, the Drug metabolism [17] was “Active” and the IC50 (A549 [18]) was 12500 nM.
`Nc1ccn([C@@H]2O[C@H](CO)[C@@H](O)C2(F)F)c(=O)n1` [GEMCITABINE] showed an IC50 (A549 [8]) of 650 nM, an IC50 at 72 h [19] of 750 nM and an IC50 at 72 h [20] of 1460 nM. It also gave an IC50 (MCF7) of 1360 nM and an IC50 (A549 [18]) of 800 nM.

From ChEMBL document CHEMBL5329148, “Visible and NIR light photoactivatable o-hydroxycinnamate system for efficient drug release with fluorescence monitoring” (RSC Med Chem, 2023)
